In ChEMBL document CHEMBL4425091, “Bafilomycins and Odoriferous Sesquiterpenoids from Streptomyces albolongus Isolated from Elephas maximus Feces” (J Nat Prod, 2016):
pIC50: −log10 of the molar value. ≈ marks a conversion by molar mass, not a printed value. Calls of active or inactive are those of the source.

Legend:
[1] = test system: Candida parapsilosis; experiment: Antifungal activity against Candida parapsilosis ATCC 22019 at 100 ug/ml after 48 hrs by MTT based microbroth dilution assay; assay type: functional, organism-based
[2] = test system: Cryptococcus neoformans; experiment: Antifungal activity against Cryptococcus neoformans ATCC 208821 at 100 ug/ml after 72 hrs by MTT based microbroth dilution assay; assay type: functional, organism-based
[3] = test system: Caco-2; experiment: Cytotoxicity against human Caco2 cells assessed as reduction in cell viability by MTT assay; assay type: functional, cell-based
Summary of the method: (§1)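 MTT viability assay in human cancer cell lines. IC50 was defined as a 50% reduction of absorbance relative to the control assay. Adriamycin served as the positive control.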

[4] = test system: Bacillus spizizenii; experiment: Antibacterial activity against Bacillus subtilis ATCC 6633 at 100 ug/ml after 24 hrs by MTT based microbroth dilution assay; assay type: functional, organism-based
[5] = test system: Candida albicans; experiment: Antifungal activity against Candida albicans ATCC MYA-2876 at 100 ug/ml after 48 hrs by MTT based microbroth dilution assay; assay type: functional, organism-based
[6] = test system: BGC-823; experiment: Cytotoxicity against human BGC823 cells assessed as reduction in cell viability by MTT assay; assay type: functional, cell-based; summary of the method: as §1
[7] = test system: NCI-H460; experiment: Cytotoxicity against human NCI-H460 cells assessed as reduction in cell viability by MTT assay; assay type: functional, cell-based; summary of the method: as §1
[8] = test system: Escherichia coli; experiment: Antibacterial activity against Escherichia coli ATCC 25922 at 100 ug/ml after 24 hrs by MTT based microbroth dilution assay; assay type: functional, organism-based
[9] = test system: SMMC-7721; experiment: Cytotoxicity against human SMMC7721 cells assessed as reduction in cell viability by MTT assay; assay type: functional, cell-based; summary of the method: as §1
[10] = test system: Staphylococcus aureus; experiment: Antibacterial activity against Staphylococcus aureus ATCC 25923 at 100 ug/ml after 24 hrs by MTT based microbroth dilution assay; assay type: functional, organism-based
[11] = test system: Bacillus spizizenii; experiment: Antibacterial activity against Bacillus subtilis ATCC 6633 after 24 hrs by MTT based microbroth dilution assay; assay type: functional; settings: ATCC 6633, 24 h
Summary of the method: (§2)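 Two-fold broth microdilution MIC in LB medium (pH 7.0). Compounds dissolved in DMSO, serially diluted to eight levels (11.0−0.086 mg/mL), then each diluted 10-fold in medium (1.1−0.0086 mg/mL). 10 μL of this added to 100 μL of bacteria at 1 × 10^6 cfu/mL. Incubated 24 h at 28 °C. MTT added for 4 h, wells emptied, DMSO added, absorbance read at 570 nm.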

[12] = test system: Candida albicans; experiment: Antifungal activity against Candida albicans ATCC MYA-2876 after 48 hrs by MTT based microbroth dilution assay; assay type: functional; settings: ATCC MYA-2876, 48 h
Summary of the method: (§3)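 MIC by broth microdilution in RPMI-1640 with NaHCO3 and MOPS, pH 7.0. DMSO stocks were 2-fold serially diluted to eight levels, then 10-fold in medium (1.1–0.0086 mg/mL). 10 µL was added to 100 µL yeast suspension: C. albicans and C. parapsilosis at 2 × 10^3 cfu/mL for 48 h; C. neoformans at 5 × 10^4 cfu/mL for 72 h; all at 28 °C. MTT added for 4 h, DMSO solubilization, A570.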

[13] = test system: Cryptococcus neoformans; experiment: Antifungal activity against Cryptococcus neoformans ATCC 208821 after 72 hrs by MTT based microbroth dilution assay; assay type: functional; settings: ATCC 208821, 72 h; summary of the method: as §3
[14] = test system: Staphylococcus aureus; experiment: Antibacterial activity against Staphylococcus aureus ATCC 25923 after 24 hrs by MTT based microbroth dilution assay; assay type: functional; settings: ATCC 25923, 24 h; summary of the method: as §2
[15] = test system: Candida parapsilosis; experiment: Antifungal activity against Candida parapsilosis ATCC 22019 after 48 hrs by MTT based microbroth dilution assay; assay type: functional; settings: Lodderomyces parapsilosis, ATCC 22019, 48 h; summary of the method: as §3

C/C1=C\[C@@H](O)C[C@H](C)/C=C/[C@H](C(C)(C)O)CC1
Activity [1]: inactive
Activity [2]: inactive
Activity [3]: inactive
Activity [4]: inactive
Activity [5]: inactive
Activity [6]: inactive
Activity [7]: inactive
Activity [8]: inactive
Activity [9]: inactive
Activity [10]: inactive

CC1(C)C[C@H]2[C@H]1CC[C@]1(C)CCC[C@@]2(O)C1
Activity [1]: inactive
Activity [2]: inactive
Activity [3]: inactive
Activity [4]: inactive
Activity [5]: inactive
Activity [6]: inactive
Activity [7]: inactive
Activity [8]: inactive
Activity [9]: inactive
Activity [10]: inactive

CC1=C[C@@H]2[C@@H](C(C)C)CC[C@H](C)[C@]2(O)CC1
Activity [1]: inactive
Activity [2]: inactive
Activity [3]: inactive
Activity [4]: inactive
Activity [5]: inactive
Activity [6]: inactive
Activity [7]: inactive
Activity [8]: inactive
Activity [9]: inactive
Activity [10]: inactive

CO/C1=C\C(C)=C\[C@@H](C)[C@@H](O)[C@@H](C)C/C(C)=C/C=C/[C@H](OC)[C@@H]([C@@H](C)[C@@H](O)[C@H](C)[C@@]2(OC)CC[C@H](C)[C@@H](C(C)C)O2)OC1=O
Activity [1]: inactive
Activity [2]: inactive
pIC50 [3]: < 4.00
Activity [4]: inactive
Activity [5]: inactive
pIC50 [6]: 4.33
pIC50 [7]: < 4.00
Activity [8]: inactive
pIC50 [9]: 4.87
Activity [10]: inactive

CO/C1=C\C(C)=C\[C@@H](C)[C@@H](O)[C@@H](C)C/C(C)=C/C=C/[C@H](OC)[C@@H]([C@@H](C)[C@@H](O)[C@H](C)[C@@]2(OC)C[C@@H](OC(=O)/C=C/C(N)=O)[C@H](C)[C@@H](C(C)C)O2)OC1=O
Activity [1]: inactive
Activity [2]: inactive
pIC50 [3]: 5.55
Activity [4]: inactive
Activity [5]: inactive
pIC50 [6]: 5.45
pIC50 [7]: 5.30
Activity [8]: inactive
pIC50 [9]: 5.87
Activity [10]: inactive

CO/C1=C\C(C)=C\[C@@H](C)[C@@H](O)[C@@H](C)C/C(C)=C/C=C/[C@H](OC)[C@@H]([C@@H](C)[C@@H](O)[C@H](C)[C@@]2(OC)C[C@@H](O)[C@H](C)[C@@H](C(C)C)O2)OC1=O
Activity [1]: inactive
Activity [2]: inactive
pIC50 [3]: 4.99
Activity [4]: inactive
Activity [5]: inactive
pIC50 [6]: 4.65
pIC50 [7]: 4.57
Activity [8]: inactive
pIC50 [9]: 5.03
Activity [10]: inactive

O=C(O)c1cn(C2CC2)c2cc(N3CCNCC3)c(F)cc2c1=O [CIPROFLOXACIN]
MIC [11]: 0.25 µg/mL (≈ 0.754 µM)

CO/C1=C\C(C)=C\[C@@H](C)[C@@H](O)[C@@H](C)C/C(C)=C/C=C/[C@H](OC)[C@@H]([C@@H](C)[C@@H](O)[C@H](C)[C@@]2(O)C[C@@H](OC(=O)/C=C/C(=O)O)[C@H](C)[C@@H](C(C)C)O2)OC1=O
MIC [12]: 1.56 µg/mL (≈ 2.16 µM)
MIC [13]: 1.56 µg/mL (≈ 2.16 µM)
pIC50 [3]: 5.72
MIC [11]: 12.5 µg/mL (≈ 17.3 µM)
pIC50 [6]: 5.74
MIC [14]: 12.5 µg/mL (≈ 17.3 µM)
pIC50 [7]: 5.46
MIC [15]: 1.56 µg/mL (≈ 2.16 µM)
pIC50 [9]: 6.27

CO/C1=C\C(C)=C\[C@@H](C)[C@@H](O)[C@@H](C)C/C(C)=C/C=C/[C@H](OC)[C@@H]([C@@H](C)[C@@H](O)[C@H](C)[C@@]2(O)CC[C@H](C)[C@@H](C(C)C)O2)OC1=O
MIC [12]: 100 µg/mL (≈ 165 µM)
MIC [13]: 25 µg/mL (≈ 41.2 µM)
pIC50 [3]: 4.33
pIC50 [6]: 4.93
pIC50 [7]: 4.36
MIC [15]: 3.13 µg/mL (≈ 5.16 µM)
pIC50 [9]: 4.99

C[C@H]1CC[C@@H](O)[C@@]2(C)CCCC[C@]12O
MIC [12]: 12.5 µg/mL (≈ 63 µM)
MIC [13]: > 100 µg/mL
pIC50 [3]: 4.07
pIC50 [6]: 4.46
pIC50 [7]: < 4.00
MIC [15]: 3.13 µg/mL (≈ 15.8 µM)
pIC50 [9]: 4.38
